Measurements from different studies.
Target: Mitogen-activated protein kinase 8 (MAPK8, Homo sapiens, UniProt P45983)

SMILES	test	setting	remaining binding
C[C@@H]1CCN(c2nccc(-c3cnn4ncccc34)n2)C1	binding, competition with immobilised ligand	1 µM	23%
O=C(O)c1cc(-c2ccc(C3CCNCC3)cc2)c2ccc(-c3ccc(C(F)(F)F)cc3)cc2c1	cell-free assay, competition with immobilised ligand	1 µM	100%
C[C@@H]1CN(c2ccc3ncc(-c4ccc5[nH]nc(C6CC6)c5c4)n3n2)C[C@H](C)O1	binding, competition with immobilised ligand	50 nM	80%
O=C(c1ccc(Nc2ncc(Cl)c(-c3cc4ccccc4s3)n2)cc1)N1CCC(N2CCCC2)CC1	binding, competition with immobilised ligand	1 µM	3%
c1cnn2ncc(-c3ccnc(N4CCC45COC5)n3)c2c1	binding, competition with immobilised ligand	1 µM	26%
Cc1c(NC(=O)c2cc(C(N)=O)nc3cc(F)ccc23)c(C(F)(F)F)nn1Cc1ccc(C(C)(C)C)cc1	cell-free assay, competition with immobilised ligand	1 µM	100%
O=C(c1ccc(Nc2nccc(-c3cc4ccccc4s3)n2)cc1)N1CCC(N2CCCC2)CC1	binding, competition with immobilised ligand	1 µM	2.4%
N[C@H]1CCN(c2nccc(-c3cnn4ncccc34)n2)C1	binding, competition with immobilised ligand	1 µM	85%
CC(C)(C)c1ccc(-c2nc(CBr)nn2-c2cccc(O)c2)cc1	cell-free assay, competition with immobilised ligand	10 µM	73%
CCN1CCN(Cc2ccc(C(=O)Nc3ccc(C)c(Oc4ccc5c(c4)CC(=O)N5)c3)cc2C(F)(F)F)CC1	binding, competition with immobilised ligand	1 µM	82%
CN(c1nccc(-c2cnn3ncccc23)n1)C1CC1	binding	1 µM	100%
O=c1nc(-c2ccccn2)sc2ccccc12	binding, competition with immobilised ligand	1 µM	100%
O=C(NCCCN1CCOCC1)c1ccc(Nc2ncc(Cl)c(-c3ccc(Cl)s3)n2)cc1	binding, competition with immobilised ligand	1 µM	2.5%
C[C@H](NC(=O)c1cnc2n1[C@](C)(Cc1ccc(C#N)cc1)C(=O)N2c1cc(Cl)c(F)c(Cl)c1)C(=O)NC1(c2ccccn2)CC1	cell-free assay, competition with immobilised ligand	1 µM	81%
COc1cnc(Nc2cccc(S(N)(=O)=O)c2)nc1N1CCN(c2ccccc2)C(=O)C1	binding, competition with immobilised ligand	1 µM	76%
NS(=O)(=O)c1cc(NC(=O)Cc2ccccc2)ccc1Oc1cccc(Cl)c1	cell-free assay, competition with immobilised ligand	1 µM	69%
COc1ccnn2ncc(-c3ccnc(N(C)C)n3)c12	binding	1 µM	75%
COc1ncc2cc3ccccc3nc2c1C#N	cell-free assay, competition with immobilised ligand	5 µM	100%
CC(=O)N1CCC(c2ccc(C(=O)NC(=N)N)cc2C(F)(F)F)CC1	cell-free assay, competition with immobilised ligand	1 µM	73%
F[C@@H]1CCN(c2nccc(-c3cnn4ncccc34)n2)C1	binding	1 µM	89%
O=C(Nc1c[nH]nc1C(=O)NC1CCNCC1)c1cc(F)cc(F)c1	binding, competition with immobilised ligand	1 µM	65%
COCCOc1nc(-c2ccc(Cl)nc2)nc2c1CN(C(=O)c1ncn3ccccc13)CC2	cell-free assay, competition with immobilised ligand	0.1 µM	100%
CN(C)c1ncc(F)c(-c2cnn3ncccc23)n1	binding, competition with immobilised ligand	1 µM	76%
c1cncc(-c2cccc(Nc3nccc(NC4CCCCC4)n3)c2)c1	binding, competition with immobilised ligand	10 µM	24%
